# According to ChEMBL document CHEMBL3792381, “Amine-free melanin-concentrating hormone receptor 1 antagonists: Novel 1-(1H-benzimidazol-6-yl)pyridin-2(1H)-one derivatives and design to avoid CYP3A4 time-dependent inhibition” (Bioorg Med Chem, 2016):
# Experiments:
# [1] = target: Melanin-concentrating hormone receptor 1 (Homo sapiens, UniProt Q99705); experiment: Displacement of [125I]-MCH(4 to 19) from human MCHR1 expressed in CHO cell membranes after 1 hr by liquid scintillation counting
# Method in brief: (§1)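 Membranes from CHO cells stably expressing human or rat MCHR1, prepared by homogenization and 100,000×g centrifugation, in 20 mM Tris-HCl pH 7.5 with 5 mM EDTA and protease inhibitors. Incubated with test compound and [125I]-MCH(4–19) for 1 h at room temperature. Filtered on PEI-treated GF/C filters and counted by scintillation. Nonspecific binding defined with cold MCH(1–19). IC50 from duplicate experiment.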
# [2] = target: Melanin-concentrating hormone receptor 1 (Rattus norvegicus, UniProt P97639); experiment: Displacement of [125I]-MCH(4-19) from rat MCHR1 expressed in CHO cell membranes after 1 hr by liquid scintillation counting; method in brief: as §1
# Chain of Melanin-concentrating hormone receptor 1 (Rattus norvegicus, UniProt P97639) (P97639 whole entry): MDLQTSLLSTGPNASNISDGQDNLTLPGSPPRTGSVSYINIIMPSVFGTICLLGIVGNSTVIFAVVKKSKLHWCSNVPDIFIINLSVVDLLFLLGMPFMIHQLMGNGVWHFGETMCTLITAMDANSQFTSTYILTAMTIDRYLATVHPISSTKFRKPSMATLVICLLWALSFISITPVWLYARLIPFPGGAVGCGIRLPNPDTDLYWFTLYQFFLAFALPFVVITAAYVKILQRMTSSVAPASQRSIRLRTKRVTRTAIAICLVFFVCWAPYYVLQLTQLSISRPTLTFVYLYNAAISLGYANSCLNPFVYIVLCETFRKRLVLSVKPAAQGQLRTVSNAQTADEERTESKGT
# Cytochrome P450 3A4 = Cytochrome P450 3A4 (Homo sapiens, UniProt P08684); experiment: Time dependent inhibition of CYP3A4 in human liver microsomes at 10 uM; format: ADME
# Chain of Cytochrome P450 3A4 (P08684 whole entry): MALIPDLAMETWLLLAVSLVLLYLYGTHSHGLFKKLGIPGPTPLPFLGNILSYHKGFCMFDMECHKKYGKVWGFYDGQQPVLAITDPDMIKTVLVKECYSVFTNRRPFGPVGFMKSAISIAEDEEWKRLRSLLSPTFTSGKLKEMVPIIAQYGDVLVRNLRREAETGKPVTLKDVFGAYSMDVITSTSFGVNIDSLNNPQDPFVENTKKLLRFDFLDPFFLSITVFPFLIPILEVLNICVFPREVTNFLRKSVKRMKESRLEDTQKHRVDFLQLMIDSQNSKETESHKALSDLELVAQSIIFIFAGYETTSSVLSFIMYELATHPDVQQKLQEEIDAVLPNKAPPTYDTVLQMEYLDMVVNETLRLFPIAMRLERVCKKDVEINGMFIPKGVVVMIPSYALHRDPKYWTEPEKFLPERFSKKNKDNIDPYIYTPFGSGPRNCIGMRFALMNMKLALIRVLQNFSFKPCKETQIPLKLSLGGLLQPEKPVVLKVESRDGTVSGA
# CYP3A4 = CYP3A4 (Homo sapiens, UniProt P08684); experiment: Time dependent inhibition of CYP3A4 in human liver microsomes assessed as conversion of testosterone to 6beta-hydroxytestosterone by measuring remaining activity at 30 uM by UPLC analysis in presence of NADPH generating system; format: ADME; conditions: read-out: Activity
# Chain of CYP3A4 (P08684 whole entry): as above
# Method in brief: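 Single-point assay: test compound at 30 µM preincubated with human liver microsomes at 37 °C in phosphate buffer pH 7.4 with an NADPH-generating system. Residual CYP3A4 activity then measured as testosterone 6β-hydroxylation by UPLC. Percent remaining = activity with preincubation (% of DMSO control) over activity without preincubation; n = 2.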
# Chain of Melanin-concentrating hormone receptor 1 (Homo sapiens, UniProt Q99705) (Q99705 whole entry): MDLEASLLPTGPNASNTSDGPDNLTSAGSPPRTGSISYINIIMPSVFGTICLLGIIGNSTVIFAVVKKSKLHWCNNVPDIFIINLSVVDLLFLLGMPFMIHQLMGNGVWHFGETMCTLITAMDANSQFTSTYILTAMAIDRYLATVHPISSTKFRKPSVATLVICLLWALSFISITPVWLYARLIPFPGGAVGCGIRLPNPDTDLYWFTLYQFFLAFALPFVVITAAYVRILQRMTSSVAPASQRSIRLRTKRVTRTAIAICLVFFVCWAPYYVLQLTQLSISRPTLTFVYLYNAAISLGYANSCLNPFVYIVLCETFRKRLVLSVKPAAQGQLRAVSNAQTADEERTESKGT
IC50 [1] [nM],IC50 [2] [nM],inhibition (INH) (Cytochrome P450 3A4),activity at 30 µM (CYP3A4) [%],Structure (SMILES)
76,120,,,Cn1c(C2CC2)nc2ccc(-n3ccc(OCc4cccs4)cc3=O)cc21
,,Active,,Cc1c(C2CC2)nc2ccc(-n3ccc(OCc4ccc(Cl)cc4)cc3=O)cn12
34,39,,,CCCc1nc2ccc(-n3ccc(OCc4ccc(F)cc4)cc3=O)cc2n1C
34,17,,87,Cn1c(C2CC2)nc2ccc(-n3ccc(OCc4cc(C(F)(F)F)cs4)cc3=O)cc21
77,65,,,Cc1nc2ccc(-n3ccc(OCc4ccc(F)cc4)cc3=O)cc2n1C
14,9.3,,44,Cn1c(C2CC2)nc2ccc(-n3ccc(OCc4csc(Cl)c4)cc3=O)cc21
600,460,,,Cn1c(C2CCCC2)nc2ccc(-n3ccc(OCc4ccc(F)cc4)cc3=O)cc21
380,,,,Cc1c(C2CC2)nc2ccc(-n3ccc(OCc4ccc(Cl)cc4)cc3=O)nn12
41,29,,96,Cn1c(C2CC2)nc2ccc(-n3ccc(OCc4csc(C(F)(F)F)c4)cc3=O)cc21
28,29,,74,Cn1c(C2CC2)nc2ccc(-n3ccc(OCc4ccsc4)cc3=O)cc21
> 1000,> 1000,,,Cn1c(CC(C)(C)C)nc2ccc(-n3ccc(OCc4ccc(F)cc4)cc3=O)cc21
73,47,,,Cn1c(C2CC2)nc2ccc(-n3ccc(OCc4ccc(Cl)cn4)cc3=O)cc21
40,28,,,Cn1c(C2CC2)nc2ccc(-n3ccc(OCc4ccc(F)cc4)cc3=O)cc21
17,18,,25,Cn1c(C2CC2)nc2ccc(-n3ccc(OCc4cc(Cl)cs4)cc3=O)cc21
100,72,,,Cn1c(C2CC2)nc2ccc(-n3ccc(OCc4cccc(Cl)c4)cc3=O)cc21
